# Assay outcomes: PubChem BioAssay, several laboratories
# The list is not random: actives were taken first. Their share in the collection is about 4.8%.
# UPR XBP1 act: adaptive UPR (XBP1) activation. AID 463104. activation, % at 20 µM. CHO-XBP1 luciferase reporter, IRE1-XBP1 UPR activation, luminescence; percent of tunicamycin response, DMSO as zero. 0.33% of 330,000 active;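 active means versus positive control, 20 µM dose yields 30% or more activation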;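 further: 100% = tunicamycin at 10 µg/mL and 0% = DMSO only wells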
#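 Material: CHO cell line with stable XBP1 luciferase reporter; schedule: 16-18 h cell attachment at 37 °C, then 6 h compound exposure; signal: glow luminescence from Steady-Glo reagent; medium: serum-containing F12 medium, 10% FBS; benchmarks: tunicamycin 10 µg/mL and vehicle-only wells; read-out: percent activation relative to tunicamycin reference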
# SKKanGAS inh: inhibitors of SKKanGAS S. pyogenes growth in kanamycin (SK-promoter or general growth effect); BacTiter-Glo, 6 h; inhibition, % at 7.5 µM; 1.3% of 300,000 active; AID 1662;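 active means mean replicate score, as percent of positive control median, at least 50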;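 further: strain carries kanamycin resistance gene driven by streptokinase promoter and grows in 40 µg/ml kanamycin; loss of luminescence reflects streptokinase promoter inhibition or plain growth inhibition; 0% = median of DMSO wells and 100% = positive control at its reference dose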
# Beta apoptosis: beta cell apoptosis inhibition | protection from apoptosis, % (test concentration not listed) | INS-1E cytokine-induced death, ATP luminescence, 48 h; percent of positive-control rescue, neutral wells zero | 0.8% of 300,000 active;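 active means Every replicate reaches about 75%, or at least half do and their mean reaches it too, limit read from the data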;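 further: 0% = cytokine-treated negative control wells and 100% = positive control rescue; higher means more ATP so stronger rescue from cytokine killing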
# Mdm2 MdmX PPI: disrupts the human Mdm2-MdmX interaction; SaOS-2 split-luciferase Mdm2/MdmX complementation, luminescence; O15151+Q00987; 3% of 330,000 active; inhibition, % at 8 µM;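 active means inhibition of at least 50% at 8 µM in the primary screen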
# CSC inhib: cancer stem cell inhibition | cancer stem cell-like cells viability, luminescence | inhibition, % at 7.5 µM | 1.1% of 300,000 active; in the data active means inhibition above about 75%; tested in HMLE shEcad cells
# CHOP UPR activ: activators of apoptotic arm of unfolded protein response (CHOP). AID 449763. activation, % at 10 µM. 0.34% of 330,000 active. CHO-CHOP luciferase reporter, UPR activation, luminescence; percent of tunicamycin response over DMSO baseline;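 active means at 10 µM dose, activation of 40% or more, normalized to positive control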;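 further: 100% = tunicamycin at 10 µg/mL and 0% = DMSO alone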
#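 Assay system: CHO-CHOP cells, stable luciferase reporter of PERK-eIF2a-CHOP signalling / Buffer or medium: F12 plus 10% serum / Compound dosing: one dose, 10 µM in 0.5% DMSO / Times: 6 h compound treatment, 37 °C / Technique: luciferase luminescence / Read-out: % reporter activation, DMSO baseline versus tunicamycin full activation / Benchmarks: tunicamycin and DMSO controls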
# Mdm2 MdmX conf: human Mdm2/MdmX binding inhibition, confirmed; inhibition, % at 8 µM; shares compounds with Mdm2 MdmX PPI; luminescent assay; 55% of 10,000 active; AID 489028; in the data active means inhibition above about 40%
# FLuc counter: full-length luciferase inhibition in Mdm2/MdmX counter-screen. shares compounds with Mdm2 MdmX PPI. SaOS-2 full-length luciferase counterscreen, luminescence. inhibition, % at 8 µM. 77% of 6,200 active;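 active means mean inhibition at 8 µM reaching about 37%, which flags the compound as non-specific, limit read from the data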;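 further: p53-null SaOS-2 cells with luciferase driven by a doxycycline-inducible promoter; compound on cells about two nights before reading with doxycycline added after day one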
# The depositor's hits bear a star; . = not tested or not shown; + = active, no number.
SMILES,UPR XBP1 act,SKKanGAS inh,Beta apoptosis,Mdm2 MdmX PPI,CSC inhib,CHOP UPR activ,Mdm2 MdmX conf,FLuc counter
CCN(CC(O)COc1ccc(OCC(O)CN(CC)C2CCCCC2)cc1)C1CCCCC1 (stereo not drawn),-4.0,0.8,3.1,69.2*,7.7,1.4,12.4,.
O=C(NCC1CCCO1)c1ccc(N2C(=O)C3CCCCC3C2=O)cc1 (stereo not drawn),-4.9,-1.3,-7.6,-18.6,-16.5,-0.1,.,.
Cc1[nH]c2ccccc2c1/C=N/n1cnnc1,1.4,3.1,-0.8,13.4,-16.5,1.2,.,.
CC1Cc2ccccc2N1c1ncnc(N)c1[N+](=O)[O-] (stereo not drawn),-6.2,-3.8,-39.8,90.6*,-9.0,-4.1,93.2*,54.4*
CCc1cccc(NS(=O)(=O)c2c(C)nc3sc(CC)nn3c2=O)c1,-3.4,.,-8.4,53.0*,5.7,-0.3,2.5,.
O=c1c2c([N+](=O)[O-])cc([N+](=O)[O-])cc2sn1-c1ccc(Br)cc1,-0.6,.,3.3,-14.5,-5.2,1.7,.,.
CCCCOC(=O)/C=C\C(=O)OCCCC,-2.4,10.1,-6.1,-17.2,-8.9,3.1,.,.
CC1CCN(CCCNC(=O)c2ccc(Cn3c(=S)[nH]c4ccc(Br)cc4c3=O)cc2)CC1,2.8,3.9,7.8,19.2,3.2,3.3,.,.
COc1ccc2c(c1)[C@H]1[C@H](CO2)[C@H](c2ccccc2)[C@]2(C)C(=O)N(Cc3ccc(C)cc3)CC(=O)N12,4.5,.,12.0,18.2,.,0.5,.,.
COc1cc(OC)c2c(-c3cccc(-c4ccc(OC)c(OC)c4)c3)cc(=O)oc2c1,26.3,.,.,62.7*,.,2.9,52.4*,86.2*
NS(=O)(=O)c1ccc(CCNC(=O)CCNS(=O)(=O)c2ccccc2C(F)(F)F)cc1,-0.9,.,-3.6,-6.9,-9.1,-0.6,.,.
CCOC(=O)C(C(=O)OCC)C(C(=O)OCC)N1CCOCC1 (stereo not drawn),-11.1,-13.4,.,100.5*,34.9,-10.7,-16.1,.
Cc1ccccc1-c1nc(CN2CCC(C(=O)NCCCN3CCCC(C)C3)CC2)c(C)o1 (stereo not drawn),-1.2,-2.2,3.8,95.7*,3.4,2.6,69.8*,43.5*
NCCNC(=O)c1c(O)c2cccc3c2n(c1=O)CCC3,-4.8,5.5,.,-22.4,.,2.1,.,.
O=C1c2ccccc2C(=O)N1Nc1ccccc1,-1.6,-2.1,-1.6,19.1,23.6,-0.2,.,.
CCc1ccc(CC2S/C(=C(\C#N)C(C)=O)NC2=O)cc1 (stereo not drawn),-1.3,12.7,.,61.1*,52.0,0.3,74.1*,70.3*
CC(=O)Nc1ccc(S(=O)(=O)N(Cc2ccco2)Cc2cc3ccccc3[nH]c2=O)cc1,-7.3,-2.2,.,32.7,13.6,-1.5,.,.
CCCCCCSc1ccc([C@@H]2[C@H]3C(=O)N(C)C(=O)[C@H]3[C@]3(C(=O)OC)CCCCN23)cc1,-1.0,20.7,8.0,-8.4,29.7,2.3,.,.
CC(C)CN(C(=O)c1cccc(S(=O)(=O)N2CCN(Cc3ccccc3)CC2)c1)C1CCS(=O)(=O)C1 (stereo not drawn),-1.2,-11.3,-1.2,17.3,18.6,0.3,.,.
Cc1cc(C)c(C#N)c(SCc2nnc(-c3ccccc3)o2)n1,-5.9,1.7,-1.0,84.8*,.,-5.2,90.9*,49.0*
CCC(=O)Nc1nonc1-c1nc2ccccc2n1Cc1cccc2ccccc12,1.1,1.6,14.9,64.0*,70.1,-0.5,69.8*,109.3*
O=C(NNc1c2ccccc2nc2ccccc12)C12CC3CC(CC(C3)C1)C2,-0.3,3.4,13.0,68.3*,6.0,0.3,3.6,.
Clc1ccc(-c2nnc(Sc3nc4ccccc4o3)c3ccccc23)cc1,0.8,-4.4,6.6,61.0*,67.2,4.4,17.9,.
CCNNC(=O)C(O)(c1cccc(C)c1)c1cccc(C)c1,-2.5,1.3,.,26.8,-23.9,1.3,.,.
CCCc1nc(SCC(=O)Nc2nnc(CC)s2)c2c(=O)n(C)c(=O)n(C)c2n1,-1.0,-3.6,18.8,45.9,-5.3,3.3,.,.
C/C(CC1CC(C)(C)OC1=O)=N\NC(N)=S (stereo not drawn),-2.1,-1.5,1.8,27.5,-1.7,5.0,.,.
